Source: ChEMBL document CHEMBL4706681, “New 2-Pyrazoline and Hydrazone Derivatives as Potent and Selective Monoamine Oxidase A Inhibitors” (J Med Chem, 2021)
Active and inactive are the calls of the source. The rule behind the calls is not given here.

Assays:
[1] = Ex vivo inhibition of MAOA in CD1 mouse brain homogenates assessed as inhibition of dopamine deamination by measuring DOPAC metabolite levels at 20 mg/kg, po administered as single acute dose via gavage and measured after 1 hr by HPLC analysis (reference value: 1.22 +/- 0.2 ug/g); format: functional
[2] = Ex vivo inhibition of MAOA in CD1 mouse brain homogenates assessed as assessed as inhibition of dopamine deamination by measuring DOPAC metabolite levels at 30 mg/kg, po administered as single acute dose via gavage and measured after 1 hr by HPLC analysis (reference value: 1.22 +/- 0.2 ug/g); format: functional
[3] = molecular target: T1, Amine oxidase [flavin-containing] A (Homo sapiens, UniProt P21397); test: Inhibition of recombinant human MAO-A expressed in baculovirus infected BTI insect cells using p-tyramine as substrate incubated for 30 mins by Amplex red reagent based fluorescence analysis
T1 sequence (P21397 whole entry): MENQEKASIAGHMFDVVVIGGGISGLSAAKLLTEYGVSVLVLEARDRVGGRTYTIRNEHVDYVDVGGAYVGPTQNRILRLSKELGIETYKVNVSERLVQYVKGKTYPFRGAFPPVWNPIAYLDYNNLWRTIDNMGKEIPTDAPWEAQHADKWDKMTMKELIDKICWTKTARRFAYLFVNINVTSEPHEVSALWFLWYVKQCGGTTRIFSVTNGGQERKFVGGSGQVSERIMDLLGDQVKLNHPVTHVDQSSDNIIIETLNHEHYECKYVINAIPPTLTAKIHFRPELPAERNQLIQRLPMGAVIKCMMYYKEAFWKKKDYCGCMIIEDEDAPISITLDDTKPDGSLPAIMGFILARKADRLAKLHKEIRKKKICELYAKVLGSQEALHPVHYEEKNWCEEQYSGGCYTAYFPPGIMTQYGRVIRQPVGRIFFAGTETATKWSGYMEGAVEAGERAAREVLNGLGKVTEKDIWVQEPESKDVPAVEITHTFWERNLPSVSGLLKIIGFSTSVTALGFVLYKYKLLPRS

[4] = Ex vivo inhibition of MAOA in CD1 mouse brain homogenates assessed as 5-HT levels at 30 mg/kg, po administered as single acute dose via gavage and measured after 1 hr by ELISA kit method (reference value: 0.80 +/- 0.006 ug/g); format: functional
[5] = test system: Mus musculus; test: Antidepressant-like activity in CD1 mouse assessed as reduction in immobility time at 30 mg/kg, po administered via gavage for 7 days and measured 1 h post last dose by Porsolt-forced swim test; format: functional, organism-based; settings: time 7.0 day
In short: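 Male albino CD-1 mice (20–25 g), 12 h light/dark, food and water ad libitum. Dosed by oral gavage once daily for 7 days in 200 μL 0.5% CMC; vehicle-only controls. […] Forced swim test run 1 h after the last dose. Immobility scored every 60 s over 6 min; n = 8–12.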

SMILES: O=C(NCCN1CCOCC1)c1ccc(Cl)cc1 [MOCLOBEMIDE]
- Activity [1]: 1.24 µg/g

SMILES: COc1ccc(C2=NN(C(=O)Cn3c(=O)oc4ccc(C)cc43)C(c3cccc(OC)c3OC)C2)cc1 (stereo not given)
- Activity [2]: 1.25 µg/g
- Ki [3]: 9 nM
- Activity [4]: 1.1 µg/g
- Activity [5]: Active
